Structures are written as SMILES.

The species named for data set [1] is Cavia porcellus. In words: In vitro potency against muscarinic preparation from guinea pig atria. The data set is classed as functional. An outline of the steps:
(§1)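 Isolated tissues: guinea pig atria, ileum and trachea, and rat jejunum and bladder. Agonist concentration–response curves were run, with potency expressed as −log EC50. Values are means ± SEM of six to nine experiments.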

The target of data set [2] is T1, Muscarinic acetylcholine receptor M1 (Rattus norvegicus) (UniProt P08482).
T1 sequence (whole entry): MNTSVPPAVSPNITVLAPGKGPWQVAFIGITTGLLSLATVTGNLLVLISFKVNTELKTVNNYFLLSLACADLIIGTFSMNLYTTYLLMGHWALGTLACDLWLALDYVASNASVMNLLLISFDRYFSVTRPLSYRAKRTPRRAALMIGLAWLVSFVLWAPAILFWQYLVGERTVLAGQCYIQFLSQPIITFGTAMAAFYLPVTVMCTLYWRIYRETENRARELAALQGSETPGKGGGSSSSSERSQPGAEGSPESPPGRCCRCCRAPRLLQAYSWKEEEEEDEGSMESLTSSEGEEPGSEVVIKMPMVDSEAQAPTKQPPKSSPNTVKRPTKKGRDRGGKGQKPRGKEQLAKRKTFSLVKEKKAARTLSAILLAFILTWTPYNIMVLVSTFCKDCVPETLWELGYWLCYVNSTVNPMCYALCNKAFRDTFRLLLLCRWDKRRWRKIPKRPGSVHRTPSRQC
The settings on record: Cerebral cortex.

The species entered for data set [3] is Cavia porcellus. In words: In vitro potency against muscarinic preparation from guinea pig ileum. The data set is classed as functional. In outline: as §1
The species entered for data set [4] is Rattus norvegicus. Description: Hill coefficient for affinity to M1 muscarinic receptor of rat cerebral cortex.
The species named for data set [5] is Rattus norvegicus. In words: Hill coefficient for affinity to M2 muscarinic receptor of rat cerebral cortex.
The species entered for data set [6] is Rattus norvegicus. Description: In vitro potency against muscarinic preparation from rat bladder. It is filed as functional. In outline:
as §1

For data set [7], the species on record is Rattus norvegicus. In words: Hill coefficient for affinity to M3 muscarinic receptor of rat cerebral cortex.
For data set [8], the species on record is Rattus norvegicus. Description: In vitro potency against muscarinic preparation from rat jejunum. The data set is classed as functional. In outline:
as §1

For data set [9], the species on record is Cavia porcellus. In words: In vitro potency against muscarinic preparation from guinea pig ileum. It is filed as functional. In outline: as §1
The species entered for data set [10] is Rattus norvegicus. Description: In vitro potency against muscarinic preparation from rat jejunum. It is filed as functional. In outline:
as §1

For data set [11], the species on record is Cavia porcellus. In words: In vitro potency against muscarinic preparation from guinea pig trachea. The data set is classed as functional. An outline of the steps: as §1
Data set [12] is filed under the species Cavia porcellus. Description: In vitro potency against muscarinic preparation from guinea pig atria. The data set is classed as functional. In outline:
as §1

For data set [13], the species on record is Cavia porcellus. In words: In vitro potency against muscarinic preparation from guinea pig trachea. It is filed as functional. An outline of the steps: as §1
For data set [14], the target named is T1, Muscarinic acetylcholine receptor M1 (Rattus norvegicus). The settings on record: Cerebral cortex. The source holds these as a separate data set.

Take `C[C@H]1O[C@@H](C[N+](C)(C)C)C[C@@H]1O`: the EC50 is 6760 nM in the data set filed under Cavia porcellus [1] and 2400 nM in the data set filed under Cavia porcellus [3]. In data set [2], the nH came out at 0.76.

`C[C@H]1O[C@H](C[N+](C)(C)C)CC1=O.[I-]`: the nH turned out to be 0.89 in the data set filed under Rattus norvegicus [4], 0.63 in the data set listed under Rattus norvegicus [5] and 0.9 in the data set listed under Rattus norvegicus [7]. In addition, the EC50 was 229 nM in the data set filed under Cavia porcellus [1], 2000 nM in the data set filed under Rattus norvegicus [6], 148 nM in the data set listed under Cavia porcellus [3] and 661 nM in the data set listed under Rattus norvegicus [8].

On to `C[C@@H]1O[C@H](C[N+](C)(C)C)CC1=O.[I-]`, for which the nH in the data set listed under Rattus norvegicus [4] is on record as 0.79; in the data set listed under Rattus norvegicus [5] it was 0.58; in the data set filed under Rattus norvegicus [7] it was 0.78. The EC50 in the data set filed under Cavia porcellus [9] was 0.794 nM; in the data set listed under Rattus norvegicus [10], 7.41 nM; in the data set filed under Cavia porcellus [11], 1.12 nM; in the data set filed under Cavia porcellus [12], 1.2 nM.

`C[C@H]1O[C@@H](C[N+](C)(C)C)CC1=O.[I-]`: the nH in the data set listed under Rattus norvegicus [4] was determined as 1; in the data set listed under Rattus norvegicus [5], 0.6; in the data set filed under Rattus norvegicus [7] it was 1. The half-maximal effective concentration (EC50) was 501 nM in the data set filed under Cavia porcellus [1], 490 nM in the data set listed under Cavia porcellus [13], 3550 nM in the data set listed under Rattus norvegicus [6] and 302 nM in the data set listed under Cavia porcellus [3].

Turning to `C[C@@H]1O[C@H](C[N+](C)(C)C)C[C@H]1O`, the EC50 is 20.4 nM in the data set filed under Cavia porcellus [1] and 7.41 nM in the data set listed under Cavia porcellus [3]. Besides, the nH in [14] was found to be 1.

Take `C[C@@H]1O[C@@H](C[N+](C)(C)C)CC1=O.[I-]`: the nH in the data set filed under Rattus norvegicus [4] stood at 0.74; in the data set filed under Rattus norvegicus [5], 0.58; in the data set filed under Rattus norvegicus [7] it was 0.92. The EC50 in the data set listed under Cavia porcellus [1] was 5.13 nM; in the data set filed under Rattus norvegicus [6], 105 nM; in the data set listed under Cavia porcellus [3] it was 3.47 nM; in the data set filed under Rattus norvegicus [8] it was 20.4 nM.
